Measurements: ChEMBL document CHEMBL1156166, “Structural development studies of anti-hepatitis C virus agents with a phenanthridinone skeleton” (Bioorg Med Chem, 2010)
The source made the active and inactive calls. No cut-off for these calls is given here.

Tests used:
Hepatitis C virus [1] = assay: Antiviral activity against HCV in human NNC2 cells assessed as inhibition of viral RNA replication after 3 days by RT-PCR analysis
[2] = Cytotoxicity against human NNC2 cells assessed as decrease in GAPDH RNA level after 3 days by RT-PCR; format: cell-based; details: for CC50: nnc2, 72 h; for CC50 at 72 h: NNC2 cells
Procedure, shortened: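 NNC #2 cells carrying full-genomic HCV RNA replicons were grown in high-glucose DMEM with 10% FBS and 1 mg/mL G418. Cells were seeded at 5 × 10⁴ cells/mL and cultured 24 h at 37 °C. Medium was then replaced with DMEM/10% FBS containing graded compound concentrations for 3 days. HCV RNA and GAPDH RNA were quantified by real-time RT-PCR. EC50 and CC50 are the concentrations lowering each RNA to 50% of control.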

[3] = Selectivity index, CC50 for human NNC2 cells to IC50 for Hepatitis C virus; format: functional
[4] = Cytotoxicity against human NNC2 cells assessed as decrease in GAPDH RNA level at 10 uM after 3 days by RT-PCR; format: cell-based; details: for cytotoxicity at 72 h, 10 µM: NNC2 cells, read-out: INH; for inhibition (INH): nnc2, 72 h, 10 µM
Hepatitis C virus [5] = assay: Antiviral activity against HCV in human NNC2 cells assessed as inhibition of viral RNA replication at 10 uM after […] by RT-PCR analysis; format: functional, Hepacivirus hominis
Hepatitis C virus [6] = assay: Antiviral activity against HCV in human NNC2 cells assessed as inhibition of viral RNA replication at 10 uM after 3 days by RT-PCR analysis; details: Hepacivirus hominis
[7] = Hepatitis C virus, NNC2, 3 days, read-out: EC50

Row | Compound | EC50 (Hepatitis C virus [1]; [7]) [µM] | CC50 at 72 h [2] [µM] | also measured
1 | CC1(C)CCC(C)(C)c2cc3c(cc21)[nH]c(=O)c1ccccc13 |  |  | EC50 (Hepatitis C virus [1]; nnc2): Not Active; CC50 [2]: Not Active
2 | CCCCn1c(=O)c2ccccc2c2cc3ccccc3cc21 | 3.2 | 6.3 | Selectivity Index [3]: 1.97
3 | CCCCn1c(=O)c2ccccc2c2cc(C(C)C)ccc21 | 16.2 | 29.7 | 
4 | CCCCn1c(=O)c2ccccc2c2cc(C)ccc21 | 35.8 | 38.4 | cytotoxicity at 72 h, 10 µM [4]: 98.5%; inhibition at 10 µM (Hepatitis C virus [5]): 42%
5 | CCCCn1c(=O)c2ccccc2c2cc(F)ccc21 | > 50 | > 50 | 
6 | CCCCn1c(=O)c2ccccc2c2c3ccccc3ccc21 | 29.1 | 44.5 | 
7 | O=c1c2ccccc2c2cc(C(O)(C(F)(F)F)C(F)(F)F)ccc2n1CC(F)(F)F | 24.8 | 30.3 | 
8 | CCCCn1c(=O)c2ccccc2c2cc3c(cc21)C(C)(C)CCC3(C)C | 18.7 | 27.3 | 
9 | CCCCn1c(=O)c2cccc(C)c2c2ccccc21 |  |  | inhibition (Hepatitis C virus [6]): inactive; cytotoxicity at 72 h, 10 µM [4]: 94.9%
10 | CCCCn1c(=O)c2ccccc2c2ccc3ccccc3c21 | 19.5 | 24.3 | 
11 | CCn1c(=O)c2ccccc2c2cc(C(O)(C(F)(F)F)C(F)(F)F)ccc21 | 14.1 | > 40 | 
12 | CCCCn1c(=O)c2c3ccccc3ccc2c2ccccc21 | 29.9 | > 40 | 
13 | CCCCn1c(=O)c2cc3ccccc3cc2c2ccccc21 | 11 | > 40 | Selectivity Index [3]: >3.64
14 | CCCCn1c(=O)c2ccccc2c2cc(C(C)(C)C)ccc21 | 10.6 | 24.9 | 
15 | CCCCn1c(=O)c2c(C)cccc2c2ccccc21 |  |  | inhibition (Hepatitis C virus [6]): inactive; inhibition (INH) [4]: Not Active
16 | CCCCn1c(=O)c2cc3c(cc2c2ccccc21)C(C)(C)CCC3(C)C |  |  | EC50 (Hepatitis C virus [1]; nnc2): Not Active; CC50 [2]: Not Active
17 | CCCCn1c(=O)c2ccccc2c2ccccc21 | > 58.3 | 58.3 | inhibition (Hepatitis C virus [6]): inactive; inhibition (INH) [4]: Not Active
18 | CCCCn1c(=O)c2ccc(C)cc2c2ccccc21 |  |  | inhibition (Hepatitis C virus [6]): inactive; inhibition (INH) [4]: Not Active
19 | CCCCn1c(=O)c2ccccc2c2cc(C(F)(F)F)ccc21 | > 50 | > 50 | 

Row | Compound | EC50 (Hepatitis C virus [1]; [7]) [µM] | CC50 at 72 h [2] [µM] | also measured
20 | CCCCn1c(=O)c2ccccc2c2cc(C(O)(C(F)(F)F)C(F)(F)F)ccc21 | 3.7 | 12.5 | 
21 | O=c1c2ccccc2c2cc(C(O)(C(F)(F)F)C(F)(F)F)ccc2n1CC1CCCCC1 | 6.7 | 14.4 | 
22 | CCCCCCn1c(=O)c2ccccc2c2cc(C(O)(C(F)(F)F)C(F)(F)F)ccc21 | 4.8 | 12.2 | 
23 | CC1(C)CCC(C)(C)c2cc3c(cc21)c1ccccc1c(=O)n3CC1CCCCC1 |  |  | EC50 (Hepatitis C virus [1]; nnc2): Not Active; CC50 [2]: Not Active
24 | CCCCn1c(=O)c2ccccc2c2c(C)cccc21 |  |  | inhibition (Hepatitis C virus [6]): inactive; cytotoxicity at 72 h, 10 µM [4]: 85.2%
25 | CC1(C)CCC(C)(C)c2cc3c(cc21)c1ccccc1c(=O)n3Cc1ccccc1 | 21.2 | 31.8 | 
26 | CCCCn1c(=O)c2ccccc2c2cc(O)ccc21 | 37.9 | 43.7 | 
27 | CCCCn1c(=O)c2ccccc2c2cc(CO)ccc21 | 21.5 | > 50 | 
28 | CCCCn1c(=O)c2cc(C)ccc2c2ccccc21 |  |  | cytotoxicity at 72 h, 10 µM [4]: 88.8%; inhibition at 10 µM (Hepatitis C virus [5]): 87%
29 | CCCCn1c(=O)c2ccc3ccccc3c2c2ccccc21 | > 31.4 | 31.4 | 
30 | O=c1c2ccccc2c2cc(C(O)(C(F)(F)F)C(F)(F)F)ccc2n1Cc1ccccc1 | 7.7 | 18.2 | 
31 | CCCCn1c(=O)c2ccccc2c2cc(C(C)=O)ccc21 | 18.7 | 27.3 | 
32 | CCCCn1c(=O)c2ccccc2c2ccc(C)cc21 |  |  | inhibition (Hepatitis C virus [6]): inactive; cytotoxicity at 72 h, 10 µM [4]: 70.7%
33 | CCCCCCCCCn1c(=O)c2ccccc2c2cc(C(O)(C(F)(F)F)C(F)(F)F)ccc21 | 8.3 | 10.2 | 
34 | CCCCn1c(=O)c2ccccc2c2cc(CC)ccc21 | 34.7 | 40.5 | 
35 | CCCCn1c(=O)c2ccccc2c2cc(C(C)O)ccc21 (stereo not given) | 21.8 | 51.4 | 
36 | CCCCn1c(=O)c2ccccc2c2cccc(C)c21 |  |  | inhibition (Hepatitis C virus [6]): inactive; inhibition (INH) [4]: Not Active
37 | CCCCn1c(=O)c2ccccc2c2cc(CCc3ccccc3)ccc21 | 21 | 24.1 | 
